In ChEMBL document CHEMBL1142866, “Synthesis and preliminary evaluation of 18F- or 11C-labeled bicyclic nucleoside analogues as potential probes for imaging varicella-zoster virus thymidine kinase gene expression using positron emission tomography” (J Med Chem, 2007):

Columns and labels:
[1] = Biodistribution in spleen/pancreas of NMRI mouse assessed as standard uptake value after 60 mins; assay type: ADME, organism-based; settings: in vivo, 1 h
Liver [2] = experiment: Biodistribution in liver of NMRI mouse assessed as standard uptake value after 60 mins; assay type: ADME, organism-based; settings: in vivo, 1 h
Blood [3] = experiment: Biodistribution in blood of NMRI mouse after 2 mins; assay type: ADME, organism-based; settings: in vivo
In short: (§1)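 Male NMRI mice (30-40 g) under ketamine/xylazine i.p. anesthesia received 0.1 mL of HPLC-purified 18F tracer (0.1 mCi/mL) or 11C tracer (1 mCi/mL) in water for injection via tail vein. Killed by decapitation at 2 or 60 min (n = 3 per time). Blood, organs and carcass weighed and gamma-counted. %ID = organ cpm/total cpm recovered. Blood mass taken as 7% of body mass. Mean ± SD.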

[4] = Drug uptake in human 293T cells transduced with VZV-tk gene after 1 hr; assay type: ADME, cell-based; settings: hek-293t
In short: (§2)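 Lentivirally transduced 293T cells (VZV-tk or LacZ control) plated in triplicate at 200 000 cells/well. After 24 h, 0.25 mL fresh medium with 5 µCi of the 18F tracer (3 h) or 30 µCi of the 11C tracer (1 h) added; 37 °C, 5% CO2. Cells washed thrice with ice-cold PBS, lysed, gamma-counted. Uptake given as % total radioactivity per mg protein (Bio-Rad assay); n = 3, unpaired two-sided t-test.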

Intestine [5] = experiment: Biodistribution in intestine of NMRI mouse after 60 mins; assay type: ADME, organism-based; settings: in vivo, 1 h; in short: as §1
[6] = Biodistribution in spleen/pancreas of NMRI mouse after 2 mins; assay type: ADME, organism-based; settings: in vivo; in short: as §1
Liver [7] = experiment: Biodistribution in liver of NMRI mouse after 60 mins; assay type: ADME, organism-based; settings: in vivo, 1 h; in short: as §1
Liver [8] = experiment: Biodistribution in liver of NMRI mouse assessed as standard uptake value after 2 mins; assay type: ADME, organism-based; settings: in vivo
Kidney [9] = experiment: Biodistribution in kidney of NMRI mouse after 60 mins; assay type: ADME, organism-based; settings: in vivo, 1 h; in short: as §1
Brain [10] = experiment: Biodistribution in brain of NMRI mouse assessed as standard uptake value after 2 mins; assay type: ADME, organism-based; settings: in vivo
[11] = Biodistribution in urine of NMRI mouse after 2 mins; assay type: ADME, organism-based; settings: in vivo; in short: as §1
Heart [12] = experiment: Biodistribution in heart of NMRI mouse assessed as standard uptake value after 60 mins; assay type: ADME, organism-based; settings: in vivo, 1 h
Blood [13] = experiment: Biodistribution in blood of NMRI mouse after 60 mins; assay type: ADME, organism-based; settings: in vivo, 1 h; in short: as §1
[14] = Ratio of drug uptake in LV-VZVTK-1-P transduced cells to LV-LacZ-I-P transduced 293T cells after 1 hr; assay type: ADME, cell-based; settings: human
In short: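 Lentivirally transduced 293T cells (VZV-tk or LacZ control), plated in triplicate at 200 000 cells/well. After 24 h, given fresh medium with 30 µCi HPLC-purified 11C-labelled tracer per well, then 1 h at 37 °C in 5% CO2. Washed thrice in ice-cold PBS, lysed, gamma-counted, normalized to Bio-Rad protein (% total radioactivity/mg protein). VZV-tk/LacZ ratio, n = 3, unpaired Student t-test.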

Blood [15] = experiment: Biodistribution in blood of NMRI mouse assessed as standard uptake value after 60 mins; assay type: ADME, organism-based; settings: in vivo, 1 h
[16] = Biodistribution in carcass of NMRI mouse after 2 mins; assay type: ADME, organism-based; settings: in vivo; in short: as §1
[17] = Biodistribution in carcass of NMRI mouse after 60 mins; assay type: ADME, organism-based; settings: in vivo, 1 h; in short: as §1
Heart [18] = experiment: Biodistribution in heart of NMRI mouse assessed as standard uptake value after 2 mins; assay type: ADME, organism-based; settings: in vivo
Lung [19] = experiment: Biodistribution in lung of NMRI mouse assessed as standard uptake value after 60 mins; assay type: ADME, organism-based; settings: in vivo, 1 h
[20] = Metabolic stability in mouse urine after 60 mins; assay type: ADME, tissue-based; settings: read-out: Stability
In short: (§3)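 Normal mice given 0.35-0.4 mCi of 11C tracer i.v. and decapitated at 2 or 30 min (plasma; one mouse per time) or 30/60 min (urine). EDTA plasma separated by centrifugation; urine used untreated. Samples spiked with authentic compound and run on Oasis HLB in series with C18, eluted with 0.05 M ammonium acetate/acetonitrile 70:30 at 1 mL/min. 1-mL fractions gamma-counted; intact tracer taken as % recovered radioactivity.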

[21] = Biodistribution in spleen/pancreas of NMRI mouse after 60 mins; assay type: ADME, organism-based; settings: in vivo, 1 h; in short: as §1
[22] = Partition coefficient, log P at pH 7.4; assay type: physicochemical; settings: octanol/water
In short: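 HPLC-purified radiotracer partitioned between 1-octanol and 0.025 M phosphate buffer pH 7.4. Vortexed 2 min at room temperature, centrifuged 5 min, aliquots of both phases gamma-counted. P = octanol cpm/buffer cpm after density and mass correction; n = 6.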

[23] = Drug uptake in human 293T cells transduced with LacZ gene after 1 hr; assay type: ADME, cell-based; settings: hek-293t; in short: as §2
Lung [24] = experiment: Biodistribution in lung of NMRI mouse after 60 mins; assay type: ADME, organism-based; settings: in vivo, 1 h; in short: as §1
Lung [25] = experiment: Biodistribution in lung of NMRI mouse assessed as standard uptake value after 2 mins; assay type: ADME, organism-based; settings: in vivo
Blood [26] = experiment: Biodistribution in blood of NMRI mouse assessed as standard uptake value after 2 mins; assay type: ADME, organism-based; settings: in vivo
Brain [27] = experiment: Biodistribution in brain of NMRI mouse assessed as standard uptake value after 60 mins; assay type: ADME, organism-based; settings: in vivo, 1 h
Brain [28] = experiment: Biodistribution in brain of NMRI mouse after 2 mins; assay type: ADME, organism-based; settings: in vivo; in short: as §1
Heart [29] = experiment: Biodistribution in heart of NMRI mouse after 60 mins; assay type: ADME, organism-based; settings: in vivo, 1 h; in short: as §1
Kidney [30] = experiment: Biodistribution in kidney of NMRI mouse assessed as standard uptake value after 60 mins; assay type: ADME, organism-based; settings: in vivo, 1 h
Brain [31] = experiment: Biodistribution in brain of NMRI mouse after 60 mins; assay type: ADME, organism-based; settings: in vivo, 1 h; in short: as §1
Intestine [32] = experiment: Biodistribution in intestine of NMRI mouse after 2 mins; assay type: ADME, organism-based; settings: in vivo; in short: as §1
[33] = Metabolic stability in mouse urine after 30 mins; assay type: ADME, tissue-based; settings: read-out: Stability; in short: as §3
[34] = Biodistribution in urine of NMRI mouse after 60 mins; assay type: ADME, organism-based; settings: in vivo, 1 h; in short: as §1
Plasma [35] = experiment: Metabolic stability in mouse plasma assessed as radioactivity after 30 mins; assay type: ADME, cell-free; settings: 0.5 h; in short: as §3
Liver [36] = experiment: Biodistribution in liver of NMRI mouse after 2 mins; assay type: ADME, organism-based; settings: in vivo; in short: as §1
Plasma [37] = experiment: Metabolic stability in mouse plasma assessed as radioactivity after 2 mins; assay type: ADME, cell-free; in short: as §3
[38] = Biodistribution in spleen/pancreas of NMRI mouse assessed as standard uptake value after 2 mins; assay type: ADME, organism-based; settings: in vivo
Heart [39] = experiment: Biodistribution in heart of NMRI mouse after 2 mins; assay type: ADME, organism-based; settings: in vivo; in short: as §1
Lung [40] = experiment: Biodistribution in lung of NMRI mouse after 2 mins; assay type: ADME, organism-based; settings: in vivo; in short: as §1
Kidney [41] = experiment: Biodistribution in kidney of NMRI mouse assessed as standard uptake value after 2 mins; assay type: ADME, organism-based; settings: in vivo
Kidney [42] = experiment: Biodistribution in kidney of NMRI mouse after 2 mins; assay type: ADME, organism-based; settings: in vivo; in short: as §1
[43] = biological target: T1, Thymidine kinase, cytosolic (Homo sapiens, UniProt P04183); experiment: Inhibition of recombinant cytosolic TK-1 assessed as [CH3-H3]dThd phosphorylation
T1 sequence (P04183 whole entry): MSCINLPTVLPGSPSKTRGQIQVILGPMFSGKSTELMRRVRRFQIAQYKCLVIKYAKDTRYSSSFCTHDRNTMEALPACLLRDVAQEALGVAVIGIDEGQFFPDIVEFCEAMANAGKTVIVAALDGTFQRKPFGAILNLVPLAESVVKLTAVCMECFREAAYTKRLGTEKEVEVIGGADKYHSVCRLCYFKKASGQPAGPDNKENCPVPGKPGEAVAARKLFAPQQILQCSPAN
In short: (§4)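 Purified recombinant VZV TK (7.75 ng), HSV-1 TK (226 ng) or cytosolic TK-1 (455 ng). Buffer: 50 mM Tris-HCl pH 8.0, 2.5 mM MgCl2, 10 mM DTT, 2.5 mM ATP, 1.0 mg/mL BSA, 10 mM NaF, 1 µM [CH3-3H]dThd final. Incubated 30 min at 37 °C (linear range) with graded compound concentrations. Product caught on DE-81 disks, washed, scintillation-counted. IC50 is 50% inhibition of dThd phosphorylation.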

Thymidine kinase = biological target: T2, Thymidine kinase (Human alphaherpesvirus 1, UniProt Q9QNF7); experiment: Inhibition of recombinant HSV-1 TK assessed as [CH3-H3]dThd phosphorylation; in short: as §4
T2 sequence (Q9QNF7 whole entry): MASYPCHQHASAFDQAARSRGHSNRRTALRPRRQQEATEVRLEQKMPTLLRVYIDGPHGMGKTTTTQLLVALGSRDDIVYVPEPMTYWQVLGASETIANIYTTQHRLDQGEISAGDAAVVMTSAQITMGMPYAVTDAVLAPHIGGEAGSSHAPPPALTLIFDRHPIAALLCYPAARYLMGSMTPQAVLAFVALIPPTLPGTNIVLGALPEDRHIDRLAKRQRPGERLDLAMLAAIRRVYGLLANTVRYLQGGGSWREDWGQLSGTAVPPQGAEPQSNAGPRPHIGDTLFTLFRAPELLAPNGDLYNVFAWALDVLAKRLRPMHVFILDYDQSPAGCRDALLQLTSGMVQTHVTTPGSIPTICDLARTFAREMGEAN

[44] = Inhibition of recombinant VZV TK assessed as [CH3-H3]dThd phosphorylation; parameters: species or system Human alphaherpesvirus 3; in short: as §4
OST [45] = experiment: Cytotoxicity against OST cells expressing HSV1 TK; assay type: cell-based; settings: human
In short: (§5)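 OST TK- control cells and OST TK- cells expressing HSV-1 TK or VZV TK were cultured 5 days with graded compound concentrations. Cells were then trypsinized and counted on a Coulter counter. CC50 is the concentration in µM that reduces cell number by 50%.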

OST [46] = experiment: Cytotoxicity against OST cells expressing VZV TK; assay type: cell-based; settings: human; in short: as §5

What does the source list for `[11CH3]Oc1cccc(-c2cc3cn([C@H]4C[C@H](O)[C@@H](CO)O4)c(=O)nc3o2)c1`?
Drug uptake [1]: 0.1; Drug uptake (Liver [2]): 0.7; Drug uptake (Blood [3]): 5.4 %ID; Drug uptake [4]: 12.8%; Drug uptake (Intestine [5]): 63.7 %ID; Drug uptake [6]: 2.4 %ID; Drug uptake (Liver [7]): 3.7 %ID; Drug uptake (Liver [8]): 3.7; Drug uptake (Kidney [9]): 0.3 %ID; Drug uptake (Brain [10]): 0.1; Drug uptake [11]: 0.2 %ID; Drug uptake (Heart [12]): 0; Drug uptake (Blood [13]): 0.2 %ID; Ratio [14]: 53; Drug uptake (Blood [15]): 0; Drug uptake [16]: 25.3 %ID; Drug uptake [17]: 3.5 %ID; Drug uptake (Heart [18]): 1; Drug uptake (Lung [19]): 0; remaining at 1 h [20]: 90%; Drug uptake [21]: 0.1 %ID; logD [22]: 1.27; Drug uptake [23]: 0.24%; Drug uptake (Lung [24]): 0 %ID; Drug uptake (Lung [25]): 1; Drug uptake (Blood [26]): 0.8; Drug uptake (Brain [27]): 0; Drug uptake (Brain [28]): 0 %ID; Drug uptake (Heart [29]): 0 %ID; Drug uptake (Kidney [30]): 0.2; Drug uptake (Brain [31]): 0 %ID; Drug uptake (Intestine [32]): 25.6 %ID; remaining at 0.5 h [33]: 90%; Drug uptake [34]: 28.2 %ID; Stability (Plasma [35]): 80%; Drug uptake (Liver [36]): 21.3 %ID; Stability (Plasma [37]): 98%; Drug uptake [38]: 2.7; Drug uptake (Heart [39]): 0.5 %ID; Drug uptake (Lung [40]): 0.7 %ID; Drug uptake (Kidney [41]): 12.4; Drug uptake (Kidney [42]): 21.7 %ID

With `COc1cccc(-c2cc3cn([C@H]4C[C@H](O)[C@@H](CO)O4)c(=O)nc3o2)c1` as the compound, how does the IC50 [43] read?
Its IC50 is > 500 µM.

What about the IC50 (Thymidine kinase) of the same compound?
The IC50 was > 500 µM.

What about the IC50 [44] of the same compound?
The IC50 was 4.8 µM.

And the Activity (OST [45])?
The Activity was “Not Active”.

What about the Activity (OST [46]) of the same compound?
Its Activity is “Not Active”.
